# Published values of several laboratories.
# Compare with care: the assays were run in different laboratories.
# Target: STE20-like serine/threonine-protein kinase (SLK, Homo sapiens, UniProt Q9H2G2)
SMILES,assay,setting,endpoint,result
COc1cc(Nc2ncc(F)c(Nc3ccc4c(n3)NC(=O)C(C)(C)O4)n2)cc(OC)c1OC,binding,10 µM,inhibition,100%
Nc1ncc(-c2nc(N3CCOCC3)nc(N3CCOCC3)n2)c(C(F)F)n1,"binding, competition with immobilised ligand",10 µM,remaining binding,24%
O=c1[nH]c2ccccc2n1C1CCN(Cc2ccc(-c3[nH]c4cc5ncnc5cc4nc3-c3ccccc3)cc2)CC1,cell-free assay,0.5 µM,remaining signal,97.7%
Cn1cc(-c2cccc(N3CCc4c(sc5c4CC(C)(C)C5)C3=O)c2CO)cc(Nc2ccncn2)c1=O,"enzyme activity, inhibitor",1 µM,inhibition,4%
CC(C)(C)c1cc(C=C(C#N)C#N)cc(Br)c1O,"enzyme activity, inhibitor",0.5 µM,remaining activity,94.7%
Cn1cncc1[C@@](O)(COc1ccc(C#N)cc1-c1ccc(OC(F)(F)F)cc1)c1ccc(C#N)cc1,"cell-free assay, competition with immobilised ligand",1 µM,remaining binding,100%
COc1ncccc1-c1cnn2ccc(N3CCN(C(=O)OC(C)C)CC3)nc12,"binding, competition with immobilised ligand",1 µM,remaining binding,100%
N#CC1(c2ccccn2)CCN(Cc2cc(C(=O)O)c(=O)n3ccccc23)CC1,"cell-free assay, competition with immobilised ligand",1 µM,remaining binding,99%
Cn1cc(-c2cc(F)cc(N3CCn4c(cc5c4CCCC5)C3=O)c2CO)cc(Nc2ccc(N3CCN(C4COC4)CC3)cn2)c1=O,"enzyme activity, inhibitor",0.1 µM,inhibition,4%
Cc1nn(C)cc1-c1nc2c(N3CCN(Cc4ccc(Cl)cc4)CC3)c(Cl)cnc2[nH]1,"binding, competition with immobilised ligand",1 µM,remaining binding,100%
